# OXTR agonist: activates the human oxytocin receptor | P30559 | CHO-OTR cells, Fluo-8 calcium fluorescence; normalized: DMSO 0%, oxytocin 100% | activation, % at 3 µM | 320,000 tested, 0.32% active | AID 2435;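 active = activation above the mean of all tested compounds plus 3 SD, cutoff set per screening run, cut at about 20% in these data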;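 note: peak over basal fluorescence ratio from a 100 s FLIPR kinetic read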
# OXTR potentiate: potentiates the human oxytocin receptor response; P30559; CHO-OTR cells, Fluo-8 calcium fluorescence, potentiator mode; 0% = oxytocin EC15, 100% = EC100; activation, % at 3 µM; 320,000 tested, 0.061% active;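 active = activation above that plate's cutoff, the mean activation of tested compounds plus 3 SD, cut at about 6.6% in these data, passing the limit was not always enough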;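 note: 100% uses oxytocin at 75 nM as the full agonist control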
#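 Assay system: CHO cell line stably expressing human OTR. Reagent: EC15 oxytocin agonist. Dosing: single dose, 3.0 µM nominal final compound concentration. Timing: compound 6 min at room temperature before oxytocin, 100 s read. Signal: kinetic Fluo-8 calcium fluorescence. Controls: oxytocin EC15 low and EC100 high.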
# M4 ag: agonists of human muscarinic M4 receptor (CHRM4) | CHO-K1 hM4/Gqi5, Fluo-8 calcium fluorescence; vehicle 0%, full acetylcholine response 100% | activation, % at 3 µM | 360,000 tested, 0.14% active | AID 624127;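 active = activation above the run mean over all test wells plus 3 SD, cut at about 32% in these data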;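 note: peak over basal fluorescence ratio per well then scaled between controls; 0% = DMSO wells and 100% = acetylcholine at EC100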
# V1R ag counter: counter-screen for oxytocin receptor agonists: human V1a receptor agonists; P37288; CHO-V1R cells, Fluo-8 calcium fluorescence, agonist mode; 0% DMSO, 100% 3 nM vasopressin; activation, % at 3 µM; 320,000 tested, 0.25% active;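 active = activation above the mean activation of all tested compounds plus 3 SD, per screening run, cut at about 20% in these data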;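 note: signal is peak over basal fluorescence ratio across a 100 second FLIPR read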
# Target sequence (P37288 whole entry, looked up): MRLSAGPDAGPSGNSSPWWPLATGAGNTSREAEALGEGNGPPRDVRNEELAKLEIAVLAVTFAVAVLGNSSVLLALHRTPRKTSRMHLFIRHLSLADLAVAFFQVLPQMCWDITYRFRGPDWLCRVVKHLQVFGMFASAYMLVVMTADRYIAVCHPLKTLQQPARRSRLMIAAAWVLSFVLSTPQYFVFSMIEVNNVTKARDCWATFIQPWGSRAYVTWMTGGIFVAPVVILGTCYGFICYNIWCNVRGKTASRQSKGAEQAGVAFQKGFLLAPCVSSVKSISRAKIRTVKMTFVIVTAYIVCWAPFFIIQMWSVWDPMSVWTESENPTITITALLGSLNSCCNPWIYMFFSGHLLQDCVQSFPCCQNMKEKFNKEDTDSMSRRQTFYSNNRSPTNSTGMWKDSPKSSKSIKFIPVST
# M4 PAM: positive allosteric modulators of human muscarinic M4 receptor | P08173 | CHO-K1 hM4/Gqi5, Fluo-8 calcium fluorescence, ACh EC20; 0% = ACh EC20, 100% = maximal ACh | activation, % at 3 µM | 360,000 tested, 0.4% active | AID 624126;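 active = activation above its plate's cutoff, the mean activation of sample wells plus 3 SD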
# CHRM4 antagonist: CHRM4 antagonism in calcium assay | CHO-hM4 cells, ACh EC80, Fluo-8 calcium fluorescence | inhibition, % at 3 µM | 360,000 tested, 0.73% active | AID 624125;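 active = inhibition above its plate's cutoff, the mean inhibition of sample wells plus 3 SD, cut at about 27% in these data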;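 note: 0% = acetylcholine EC80 with DMSO and 100% = DMSO without agonist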
# The depositor's hits bear a star; . = no result given. Rows were chosen to be rich in hits. Some 1.5% of all compounds tested hit in one or more screens of this group.
SMILES,OXTR agonist,OXTR potentiate,M4 ag,V1R ag counter,M4 PAM,CHRM4 antagonist
COc1cccc(CN(C)C(=O)c2ccccc2Sc2ccccc2C#N)c1OC,.,.,9,.,-6,-7
CC(C)OCCCNC(=O)Cn1ncc2c(=O)oc3ccccc3c21,0,-7,2,1,-6,-12
CC1CCCCC12NC(=O)N(CC(=O)N1CCc3ccccc31)C2=O (stereo unspecified),-1,6,-1,-1,4,0
Cc1[nH]c2ccccc2c1-c1csc(NC(=O)CN2CCOCC2)n1,2,-7,3,1,2,3
C=C1C(=O)C=C2CN(C(=O)c3ccccc3)[C@@](Cc3ccc(F)cc3)(C(=O)OC)[C@@H]12,69*,-17,143*,81*,-18,96*
O=C(NNC(=O)c1cc2cc3ccccc3nc2s1)c1cccc(Cl)c1,0,0,1,0,30*,3
CCc1nnc(NC(=O)c2ccncc2)s1,0,-3,0,1,18*,-5
CC1CC(C)(C)OC(C[N+]2(C)CCCCC2)O1 (stereo unspecified),0,-10,0,0,-46,37*
CCN1CCc2c(sc(NC(=O)Nc3ccc(Cl)c(Cl)c3)c2C(N)=O)C1,219*,-12,124*,173*,-44,51*
CCN1CCN(CC(=O)Nc2ccc3c(c2)OCCO3)C(=O)C1=O,0,-4,0,1,31*,-12
N#Cc1cnc(SCC(=O)N2CCCCC2)nc1N,0,-9,1,0,-1,5
CCOc1ccc(/C=N/NC(=O)c2nnn(-c3nonc3N)c2-c2cccs2)cc1,35*,-11,33*,22*,-2,3
O=C(Nc1ccc(S(=O)(=O)N2CCCC2)cc1)c1ccc(CN2CCc3ccccc3C2)cc1,17,-8,14,14,-15,32*
COc1ccc(-c2ccc3c(c2)S(=O)(=O)c2cccc(C(=O)N4CCN(C5CCCCC5)CC4)c2C3=O)cc1OC,2,-6,23,2,-8,9
CCOc1ccc(N/C(N)=N/c2nc(C)cc(C)n2)cc1,7,-24,50*,10,-19,50*
CC(C)[C@H](NC(=O)OC(C)(C)C)c1nnc(S(=O)(=O)Cc2c(F)cccc2Cl)o1,-1,-6,2,0,-15,43*
COc1ccc(OC)c(-c2cc(C(=O)Nc3ccccc3C(N)=O)c3ccccc3n2)c1,0,-5,19,2,-10,31*
NC(=O)NN=C1C2CCCC1C(c1ccccc1)NC2c1ccccc1 (stereo unspecified),-3,-4,-1,-1,-14,49*
CCn1ncc(C2=NOC(C(=O)Nc3cnn(C45CC6CC(CC(C6)C4)C5)c3)C2)c1C (stereo unspecified),35*,-9,14,25*,6,-2
CNC(=O)CN(c1ccc(OC)cc1)S(=O)(=O)c1ccc(F)cc1,0,-9,0,-1,20*,-11
Cc1cc(N2CCCC2)ccc1/C=C1/C(=O)N(C)C(=S)N1C,8,-11,2,12,4,2
CCN1C(=O)[C@H]2[C@@H](c3ccc(C)cc3)N3C(=O)N(c4ccc(OC)cc4)C(=O)[C@@]3(Cc3ccc(Cl)cc3)[C@H]2C1=O,1,5,4,0,31*,-12
CC(C)(C(N)=O)N1CCN(c2ncc(C(F)(F)F)cc2Cl)CC1,5,-17,5,9,6,-7
O=C1NC[C@H](c2ccccc2)OC(=O)[C@@H](Cc2ccc(F)cc2)C/C=C\C[C@H]1CC(=O)N(CCO)Cc1ccccc1,2,-11,36*,2,-11,34*
Cc1ccc(S(=O)(=O)N2CCN(C(=O)COC(=O)CCOc3ccccc3C)CC2)c(C)c1,.,.,11,.,-7,-7
SMILES,OXTR agonist,OXTR potentiate,M4 ag,V1R ag counter,M4 PAM,CHRM4 antagonist
O=C(COC(=O)c1cc([N+](=O)[O-])ccc1NCCO)Nc1cccc(S(=O)(=O)N2CCCC2)c1,0,-3,5,-1,-15,35*
O=C(O)c1nc(NCCc2ccccc2)ncc1Cl,1,2,1,1,0,-12
CCC(c1ccccc1)c1noc(CCN(CC)CC)n1 (stereo unspecified),.,.,1,.,-14,59*
CCNC(=O)N(C)c1c(CC)nc2ccc(C(=O)N3CCN(S(=O)(=O)CC)CC3)cn12,.,.,2,.,4,3
Cn1c(=O)n(-c2cccc(Cl)c2)c(=O)n1C,0,3,1,1,21,40*
CC(C)CC(=O)Nc1cccc(NC(=O)CC(C)C)n1,-1,-4,1,-1,-7,-2
CCC(C)c1ccc(C(C)NC(=S)NCc2ccc(F)cc2)cc1 (stereo unspecified),2,-15,9,6,-12,11
COc1ccccc1N(CC(=O)Nc1ccc2c(c1)OCCO2)S(=O)(=O)c1ccc(C)cc1,1,-9,3,1,-2,-10
N#CCC(=O)N1CCN(C(c2ccccc2)c2ccccc2)CC1,-2,-8,-1,-1,-8,5
O=C1c2ccccc2-c2onc3ccc(NCc4ccco4)c1c23,58*,-31,10,35*,-7,16
CC(C)c1c(C(=O)N/N=C/c2cccnc2)nnn1-c1nonc1N,0,-10,4,0,0,1
O=[N+]([O-])c1ccc(Cl)c(CN2CCN(c3ncccn3)CC2)c1,-3,-1,0,0,-2,4
CCC1(CC)NC(=O)N(CC(=O)N2CCc3ccccc32)C1=O,1,4,0,-1,19*,-20
N#C/C(=C\c1ccc(N2CCOCC2)o1)c1ccccc1,2,1,4,1,-6,24
CC(=O)c1ccc(NC(=S)NC(NC(=O)c2ccco2)C(Cl)(Cl)Cl)cc1 (stereo unspecified),61*,-24,12,38*,3,-12
COc1ccc(CNC(=O)CN(C)S(=O)(=O)c2ccc3c(c2)c(=O)n(C)c(=O)n3C)cc1,0,-3,1,2,-3,0
COc1ccccc1Cc1c(-c2ccco2)nc2cc(C)c(Br)c(C)n12,.,.,0,.,6,-7
COC(=O)NNC(=O)C(C)Oc1ccc(Cl)cc1Cl (stereo unspecified),1,-2,1,0,30*,6
COc1ccc(OC)c(NS(=O)(=O)c2ccc3[nH]c(=O)[nH]c3c2)c1,.,.,0,.,4,-6
O=c1[nH]c(-c2ccccc2)nc(CN2CCCCC2)c1O,.,.,1,.,21*,-15

# Source: PubChem BioAssay
